Compound activity deposited in PubChem by several laboratories.
This is a sample that favours compounds with a hit; in the whole collection about 4.9% have one here.
NPY-Y2 antag – NPY-Y2 receptor antagonists, primary screen, cell-based; Neuropeptide Y receptor type 2 (Homo sapiens), P49146; NPY-Y2 expressing cells, antagonist mode; inhibition, % at 2.7 µM; actives 0.99% (n = 140,000); AID 793, 2007; in the data active = inhibition above about 17%;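 note: 0% = vehicle with agonist challenge and 100% = reference antagonist with challenge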
WT yeast gro inh – growth inhibition of WT strain, primary screen, mitochondrial fusion inhibitor project, WT and mutant strains, chemical genetic; mitochondrial fusion phenotypic screen; inhibition, % at 10 µM; actives 2.1% (n = 190,000); AID 1362, 2008; in the data active = inhibition above about 58%; tested in S. cerevisiae
NPY2 pot ag – NPY-Y2 potentiators or agonists, primary screen, cell-based | AID 1359, 2008 | cells expressing NPY-Y2, potentiator/agonist read-out | Neuropeptide Y receptor type 2 (Homo sapiens), P49146 | activation, % at 3.6 µM | actives 0.45% (n = 220,000); in the data active = activation above about 27%;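 note: cells stimulated with NPY near EC25 plus isoproterenol at EC100; 0% = vehicle plus submaximal agonist and 100% = vehicle plus saturating agonist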
NPY Y1 blocker – NPY-Y1 receptor antagonists, primary screen, cell-based; HEK293-CNG Y1 cells, membrane potential fluorescence; NPY at EC95, then isoproterenol; inhibition, % at 3.6 µM; actives 1% (n = 200,000); AID 1040, 2008;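 active = inhibition above the campaign mean inhibition of all tested compounds plus 3 SD, cut at about 20% in these data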;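 note: 0% = DMSO wells given NPY plus isoproterenol and 100% = isoproterenol alone without NPY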
Target sequence (P25929 whole entry, looked up): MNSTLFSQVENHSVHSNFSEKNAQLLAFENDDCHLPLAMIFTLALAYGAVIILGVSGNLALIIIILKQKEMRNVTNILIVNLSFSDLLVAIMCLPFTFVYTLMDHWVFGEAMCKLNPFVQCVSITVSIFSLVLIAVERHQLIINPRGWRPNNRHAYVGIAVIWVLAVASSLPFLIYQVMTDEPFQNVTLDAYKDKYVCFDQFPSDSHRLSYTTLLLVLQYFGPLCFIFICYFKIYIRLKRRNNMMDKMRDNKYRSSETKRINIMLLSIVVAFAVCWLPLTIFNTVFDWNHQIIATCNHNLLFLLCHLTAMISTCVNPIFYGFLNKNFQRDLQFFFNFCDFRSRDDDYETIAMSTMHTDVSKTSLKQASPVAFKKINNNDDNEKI
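Material: Y1- and CNG-channel-expressing HEK293 cells / Probe or stimulus: NPY 25 nM then isoproterenol 1 µM plus Ro 20-1724 25 µM / Doses: 3.6 µM single dose, DMSO 0.4% / Schedule: compound incubation 1 h at room temperature, readout 45 min post-stimulation / Signal: membrane potential fluorescence / Benchmarks: isoproterenol-only wells as full block versus NPY-plus-isoproterenol wells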
RAM network inh – inhibitors of the yeast RAM network, primary screen, dse1pr::URA3 reporter, 5-FOA selection; S. cerevisiae dse1pr::URA3 reporter, 5-FOA growth OD615, 2 d; analog-sensitive cbk1-as2 kinase mutant strain; inhibition, % at 50 µM; AID 868, 2007; actives 1.8% (n = 190,000);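 active = inhibition above a set limit, 3 SD over mean compound inhibition, cut at about 8.4% in these data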;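 note: 0% = DMSO-only wells with no growth and 100% = 10 µM 1-NA-PP1 full growth; inhibition rescues growth on 5-FOA so higher OD means more RAM inhibition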
NPY1 pot ag – NPY-Y1 receptor potentiators or agonists, primary screen, cell-based. NPY-Y1 expressing cells, potentiator/agonist activation. activation, % at 3.6 µM. actives 0.37% (n = 220,000); in the data active = activation above about 33%, passing the limit was not always enough;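 note: cells stimulated with NPY at EC10 then isoproterenol at EC100; 0% = low agonist plus stimulus and 100% = saturating agonist plus stimulus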
An asterisk follows results filed as active; . = not tested or not shown.

SMILES	NPY-Y2 antag	WT yeast gro inh	NPY2 pot ag	NPY Y1 blocker	RAM network inh	NPY1 pot ag
COc1ccc(NC(=O)CSc2nc3ccsc3c(=O)n2CCCCCC(=O)O)cc1	.	-7.7	5.6	0.1	10.7*	-16.5
CCCCN(C)C(=O)c1oc2ccc(S(=O)(=O)N3CCCCCC3)cc2c1C	5.0	18.3	-4.1	4.7	9.8*	-10.4
O=C(COc1c(Br)cc(Br)c2cccnc12)N1CCc2ccccc2C1	14.8	65.3*	2.1	5.7	0.9	12.0
CC1CCCN(c2nc3c(c(=O)n(C)c(=O)n3C)n2CCSc2nc3ccccc3o2)C1 (configuration not stated)	3.4	-11.7	2.6	2.1	1.8	11.2
COc1ccccc1-c1c(C#N)c(N)nc2c1CCc1ccccc1-2	8.4	67.0*	-7.0	7.0	3.2	-21.6
COc1ccc(C(CC(=O)NCc2ccccc2)Sc2n[nH]c(-c3ccc(Cl)cc3)n2)cc1 (configuration not stated)	0.5	-18.4	1.5	2.2	8.7*	-8.7
CCOC(=O)c1c(OCC)[nH]c2c1cc(O)c1ccccc12	1.8	59.0*	-6.8	-6.2	2.4	13.2
Cc1ccc(-c2noc(C3CCCN(S(=O)(=O)c4ccc5ccccc5c4)C3)n2)o1 (configuration not stated)	5.8	24.3	-2.8	1.1	3.7	-25.8
CC1=NN(C(N)=S)C(=O)C1N=Nc1ccc(C)cc1C (configuration not stated)	1.3	69.9*	-6.5	4.1	0.8	-7.6
COc1cccc(NC(=O)COC(=O)c2c(F)cccc2Cl)c1	.	3.0	-5.0	6.5	-0.1	-14.2
S=C(NCC1CCCO1)NC12CC3CC(CC(C3)C1)C2 (configuration not stated)	.	67.8*	-4.1	-8.5	3.3	1.6
O=C(c1cc(COc2ccc(F)cc2Cl)on1)N(Cc1ccncc1)CC1CCCO1 (configuration not stated)	.	1.8	-9.0	1.5	0.5	7.3
O=C(O)CCc1nc(-c2ccc(Cl)cc2)no1	14.2	5.5	-3.9	15.5	-0.8	-17.5
Nc1nc(Nc2cccc(F)c2)nc2ccccc12	-1.2	41.9	43.2*	-3.1	0.1	42.4*
CCN1/C(=C/c2ccc3cc(C)ccc3[n+]2C)Sc2ccc3sccc3c21	.	95.2*	0.9	-0.3	3.8	-9.1
CC(C)C(=O)N1CCN(c2ccc(NC(=O)c3ccc([N+](=O)[O-])o3)cc2Cl)CC1	.	93.6*	-30.9	0.6	1.4	-13.8
COc1ccc(S(=O)(=O)NCc2ccccc2)cc1	-1.2	-30.1	-5.5	4.7	-0.5	-4.3
N=c1c2c(-c3ccccc3)c(-c3ccccc3)n(Cc3ccco3)c2ncn1CCCn1ccnc1	41.4*	-7.8	-20.4	57.2*	-0.4	-149.5
COc1ccc(C)cc1-n1c(=O)c2ccccc2c2ccccc2c1=O	.	-0.3	1.5	2.7	3.4	-11.7
O=C(NCc1ccccc1)C1=C[C@@H](c2coc3ccccc3c2=O)C[C@@H](OCc2ccc(CO)cc2)O1	.	1.6	-3.6	-1.6	8.5*	-7.2
FC(F)(F)c1cc(-c2ccco2)nc(NCc2ccccc2)n1	-0.7	41.3	5.1	-1.5	1.6	4.2
CN1CC2=Cc3ccccc3OC23Oc2ccccc2C=C3C1	2.7	-5.0	-9.3	8.0	0.8	-19.8
CCc1sc(N(C(=O)Cc2ccccc2)c2ccc(F)cc2)nc1-c1ccccc1	0.5	10.9	-5.5	1.0	9.1*	7.7
CC1CC(=O)NN=C1c1cccs1 (configuration not stated)	.	.	-49.7	.	.	-43.6
CC(=O)c1ccc(NC(=O)CCCN2C(=O)/C(=C/C(C)=C/c3ccccc3)SC2=S)cc1	-0.9	6.7	8.5	2.9	10.4*	12.8
SMILES	NPY-Y2 antag	WT yeast gro inh	NPY2 pot ag	NPY Y1 blocker	RAM network inh	NPY1 pot ag
O=C1CC(C(=O)NCc2ccccc2)N=C(N2CCCCC2)N1 (configuration not stated)	0.0	-12.4	-2.9	-0.1	-0.3	-23.7
COC(=O)/C(=C(/F)Sc1cc(C)c(O)c(C)c1)C(F)(F)F	-1.2	94.1*	2.8	-3.5	3.3	-0.3
COc1cc(/C=C2\C(=O)N(c3ccc(NC(C)=O)cc3)N=C2c2ccccc2)ccc1O	.	10.2	-3.4	-5.2	3.7	-7.4
CCOC(=O)c1cnc(-n2nc(C)cc2C)nc1NCCO	1.3	15.5	6.2	-1.5	-0.3	-1.5
COC(=O)CN1C(=S)N(Cc2ccccc2)C(=O)C1CC(=O)Nc1ccc(Br)cc1 (configuration not stated)	-7.3	18.2	34.6*	-11.9	5.9	44.2*
O=C(c1cnccn1)N1CCc2c([nH]c3ccccc23)C1c1cccc(Cl)c1 (configuration not stated)	.	61.1*	11.0	6.0	1.6	11.4
CCc1sc(N(C(=O)Cc2ccccc2)c2ccccc2)nc1-c1ccccc1	0.0	13.8	3.3	14.5	11.2*	-12.5
CCOC(=O)C(=O)NNc1ccc(Cl)cc1	.	61.8	3.3	0.8	0.8	13.7
CCN(CC)C(=O)c1ccc(/C=C/c2c[nH]c3ccccc23)[n+](C)c1	1.5	-9.8	-1.2	0.4	-1.4	5.3
O=C1CCC(C(=O)Nc2ccccc2)N1 (configuration not stated)	4.5	-7.9	-4.0	0.5	1.5	-4.7
Cc1ccc(Sc2ccc(NC(=O)CCl)cc2)cc1C	0.4	66.4*	0.3	6.7	-2.2	12.9
CCN1CCN(CC(=O)Nc2ccc3c(c2)OCCO3)C(=O)C1=O	0.2	6.2	-11.3	-2.1	0.5	-2.5
COC(=O)CNC(=O)CCc1nnc(C2(c3ccc(Cl)cc3)CCC2)o1	.	-2.9	6.5	3.0	0.4	9.3
CC/C(=N\NC(=S)Nc1cc(C)ccc1C)c1ccc(OC(F)F)cc1	8.0	66.5*	9.2	3.2	5.3	-3.0
COC(=O)c1ccc(CSc2nc3ccc(Cl)cc3[nH]2)o1	5.8	-14.0	16.3	4.7	0.8	10.6
O=C(Nc1ccccc1O)c1ccc(Cl)cc1	0.9	-1.5	0.2	-3.6	-0.1	-17.8
CN1CCN(C(=O)c2cnn3c(C(F)(F)F)cc(-c4ccc5c(c4)OCO5)nc23)CC1	-0.3	98.5*	-8.6	2.9	0.4	-17.1
Cc1ccccc1-n1nnnc1SCc1csc(-c2ccccc2)n1	3.0	34.2	-4.1	6.2	8.7*	-28.3
